# In the library only some 3.9% were active in any assay of this set; here they are far more common.
# CRFR2-BP ag – CRF-BP/CRF-R2 complex agonism. HEK293 CRF-R2/CRF-BP, calcium dye fluorescence (FLIPR); percent of saturating CRF peptide response. activation, % at 13.2 µM. hit rate 0.46% among 350,000;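 active = activation of at least 50%, plus an integration ratio under a set limit after plate pattern correction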;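 note: plate controls were neutral control wells without compound for no effect and CRF at EC100 for full effect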
# TMEM16A inh – mouse TMEM16A channel inhibition, primary screen; hit rate 1.2% among 310,000; AID 588511; normalized B-score (activity score, 25-100; higher = stronger inhibition) at 10 µM; HEK293 TMEM16A/YFP iodide influx fluorescence, ionomycin; Q8BHY3;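 active = ratio plate-corrected score three or more library SD toward inhibition, starting fluorescence score within five deviations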;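 note: score derived from kinetic fluorescence span divided by baseline fluorescence per well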
# Target sequence (Q8BHY3 whole entry, looked up): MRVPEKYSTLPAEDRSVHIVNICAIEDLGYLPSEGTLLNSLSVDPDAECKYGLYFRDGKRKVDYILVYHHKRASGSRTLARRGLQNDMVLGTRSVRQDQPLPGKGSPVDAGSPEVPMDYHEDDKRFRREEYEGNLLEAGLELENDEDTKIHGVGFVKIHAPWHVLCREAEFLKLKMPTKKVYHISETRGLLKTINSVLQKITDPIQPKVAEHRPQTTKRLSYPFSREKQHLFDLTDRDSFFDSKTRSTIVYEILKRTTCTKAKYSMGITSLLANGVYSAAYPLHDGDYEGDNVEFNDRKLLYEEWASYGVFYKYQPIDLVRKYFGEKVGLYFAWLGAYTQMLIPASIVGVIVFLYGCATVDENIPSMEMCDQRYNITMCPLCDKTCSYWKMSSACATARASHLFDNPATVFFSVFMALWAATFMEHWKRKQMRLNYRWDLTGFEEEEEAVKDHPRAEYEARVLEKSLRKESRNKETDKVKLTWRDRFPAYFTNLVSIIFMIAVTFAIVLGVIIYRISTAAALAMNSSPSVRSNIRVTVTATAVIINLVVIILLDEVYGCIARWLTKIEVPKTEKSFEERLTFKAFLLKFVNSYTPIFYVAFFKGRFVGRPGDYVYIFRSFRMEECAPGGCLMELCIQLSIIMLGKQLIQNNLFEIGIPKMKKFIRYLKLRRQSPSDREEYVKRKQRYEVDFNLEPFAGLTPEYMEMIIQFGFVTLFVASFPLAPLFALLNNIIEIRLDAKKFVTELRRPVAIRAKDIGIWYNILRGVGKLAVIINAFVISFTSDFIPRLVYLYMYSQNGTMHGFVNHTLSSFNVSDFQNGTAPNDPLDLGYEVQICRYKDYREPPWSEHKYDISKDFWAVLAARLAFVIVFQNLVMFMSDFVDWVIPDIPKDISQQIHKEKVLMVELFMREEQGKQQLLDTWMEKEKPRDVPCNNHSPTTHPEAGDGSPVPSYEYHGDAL
# ANO1 activ – mouse TMEM16A channel activation, primary screen | Q8BHY3 | HEK293 TMEM16A/YFP-H148Q/I152L, iodide quench fluorescence; stronger effect = lower value | B-score at 10 µM | hit rate 0.3% among 340,000 | AID 623877;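 active = fluorescence-ratio B-score plate-corrected deviation score at least 3 library SD below zero, with starting fluorescence score within 5 deviations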;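 note: channel opened by trigger with iodide after compound preincubation; score built on the fluorescence ratio of max minus min over baseline; more negative score means more quench and so TMEM16A activation or potentiation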
# TAAR1 antag – human TAAR1 antagonism; CHO RD-HGA16 TAAR1, Fluo-8 calcium fluorescence, antagonist; inhibition, % at 3 µM; Q96RJ0; hit rate 1.5% among 360,000;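 active = inhibition above a per-plate cutoff, the mean inhibition of test compounds on that plate plus 3 SD, cut at about 49% in these data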;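 note: 0% = DMSO plus EC80 beta-PEA response and 100% = DMSO alone without agonist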
#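 Test system: RD-HGA16 CHO cells with stable hTAAR1 and Gα16 / Probe or stimulus: EC80 β-phenethylamine stimulus / Times: seeding 17-24 h prior, 75-min 37 °C, 30-min RT dye loading / Detection: Fluo-8 calcium-sensitive fluorescence / Read-out basis: % inhibition scaled between DMSO and EC80 PEA controls / Repeats: singlicate, one well per test compound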
# CRFBP-R2 block – CRF-BP/CRF-R2 complex antagonism; HEK293 CRF-R2/CRF-BP, CRF-induced calcium fluorescence; inhibition, % at 11.8 µM; hit rate 0.59% among 350,000;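 active = inhibition of the ligand-induced calcium signal above about 50% at the single tested concentration, limit read from the data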
# TAAR1 ag – human TAAR1 agonism; Q96RJ0; CHO RD-HGA16 TAAR1, Fluo-8 calcium fluorescence; vehicle wells 0%, saturating PEA agonist 100%; activation, % at 3 µM; hit rate 0.99% among 360,000;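 active = activation above the mean activation of all test compounds in the run plus 3 SD, cut at about 38% in these data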
#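 System: CHO-derived RD-HGA16 cells with stable Gα16 and human TAAR1. Times: 17-24 h plating, Fluo-8 75 min 37 °C, 30 min RT. Measured by: calcium-sensitive Fluo-8 signal, excitation 470-495, emission 515-575 nm. Read-out basis: % activation relative to PEA EC100 response. Control set: DMSO and PEA EC100. Repeats: no replicates (n 1).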
# TAAR1 nonsel count – nonselective antagonist in TAAR1 antagonist counter-screen. hit rate 77% among 2,400. shares compounds with TAAR1 antag. inhibition, % at 3 µM. counterscreen cell line, calcium fluorescence, antagonist mode; in the data active = inhibition above about 22%;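 note: CHO-Ga16 host cells stimulated with ATP at an EC80 level; 0% = agonist EC80 plus vehicle and 100% = vehicle without agonist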
# TAAR1 ant conf – human TAAR1 antagonism, confirmed. shares compounds with TAAR1 antag. TAAR1-expressing cells, fluorescence antagonist read-out. inhibition, % at 3 µM. hit rate 40% among 2,400. AID 651785; in the data active = inhibition above about 49%;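 note: CHO-Ga16 host cells challenged with agonist PEA near its EC80; 0% = agonist at EC80 plus vehicle and 100% = vehicle with no agonist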
# Ga16 ag counter-1 – nonselective Ga16 agonist in TAAR1 antagonist counter-screen. activation, % at 3 µM. shares compounds with TAAR1 antag. hit rate 18% among 2,400. AID 651953. Ga16-expressing cells, calcium fluorescence, agonist counterscreen; in the data active = activation above about 12%;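 note: 0% = vehicle wells and 100% = saturating stimulus response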
# TAAR1 ag counter – TAAR1 agonism, antagonist counter-screen; shares compounds with TAAR1 antag; hit rate 2% among 2,400; hTAAR1 cell line, fluorescence activation, agonist mode; activation, % at 3 µM; in the data active = activation above about 37%;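 note: CHO cells stably expressing TAAR1 with calcium dye readout; 0% = DMSO vehicle and 100% = full agonist response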
# TAAR1 ag confirm – confirmation of human TAAR1 agonists; shares compounds with TAAR1 ag; CHO RD-HGA16 TAAR1, Fluo-8 calcium fluorescence; scaled: DMSO 0%, maximal phenethylamine 100%; activation, % at 3 µM; hit rate 82% among 2,400; AID 651783;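 active = activation above a cutoff set at the run's mean compound activation plus 3 SD, cut at about 39% in these data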
# Ga16 ag counter-2 – counter-screen for TAAR1 agonists: nonselective agonists in parental cells; AID 651787; CHO-Ga16 parental, Fluo-8 calcium fluorescence; normalized to maximal ATP response, DMSO zero; activation, % at 3 µM; shares compounds with TAAR1 ag; hit rate 50% among 2,400;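 active = activation above the run cutoff, the mean activation over all tested wells plus 3 SD, cut at about 12% in these data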;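 note: 0% = DMSO wells and 100% = maximal ATP response on the peak over basal ratio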
# TAAR1 desens – counter-screen for human TAAR1 agonists: agonists that desensitize TAAR1 | shares compounds with TAAR1 ag | CHO RD-HGA16 hTAAR1, Fluo-8 calcium, beta-PEA response inhibition | inhibition, % at 3 µM | hit rate 46% among 2,400;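 active = inhibition above the run cutoff, the mean inhibition of all test compounds plus 3 SD, cut at about 49% in these data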;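 note: beta-PEA stimulus applied at its EC80; loss of beta-PEA calcium signal after compound pretreatment read as receptor desensitization; 0% = DMSO with beta-PEA at EC80 and 100% = DMSO alone without agonist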
# Ga16 antag count – counter-screen for TAAR1 agonists: nonselective Ga16 antagonists; inhibition, % at 3 µM; shares compounds with TAAR1 ag; hit rate 39% among 2,400; CHO-Ga16 ATP-induced calcium, Fluo-8 fluorescence;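 active = inhibition above the plate's mean compound inhibition plus 3 SD, computed per plate, cut at about 22% in these data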;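 note: 0% = EC80 ATP with DMSO and 100% = DMSO wells without ATP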
# Numbers without * were called inactive; i = inactive; . = no result given.
SMILES,CRFR2-BP ag,TMEM16A inh,ANO1 activ,TAAR1 antag,CRFBP-R2 block,TAAR1 ag,TAAR1 ag confirm,Ga16 ag counter-2,TAAR1 desens,Ga16 antag count,others
O=C(N/N=C/c1cccnc1)c1ccccc1OCc1cccc(Br)c1,-0.5,i,i,42.3,18.4,13.0,.,.,.,.,
Nc1cc(=O)[nH]c(SCC(=O)N2CCc3ccccc3C2)n1,-2.5,i,i,74.6*,14.3,79.8*,88.9*,4.8,42.7,6.6,
Cc1ccc2ccccc2c1C(O)c1ncc(-c2ccc(Cl)cc2)[nH]1 (stereo not given),.,.,.,-7.3,.,2.0,.,.,.,.,
Cc1ccccc1N(C(=O)c1snc(C(N)=O)c1N)C(C(=O)NCc1ccccc1)c1ccc(O)cc1 (stereo not given),1.6,i,i,64.1*,-3.3,26.6,.,.,.,.,TAAR1 nonsel count=29.8*;TAAR1 ant conf=54.5*;Ga16 ag counter-1=9.8;TAAR1 ag counter=12.7
COc1ccc(NC(=O)C(=O)NCC(c2ccco2)N2CCc3ccccc3C2)cc1OC (stereo not given),-0.5,i,i,-10.3,1.4,56.0*,47.9*,2.4,15.9,11.6,
Cc1ccc(NS(=O)(=O)c2ccc(Cl)s2)nc1,-0.9,i,i,-21.5,-4.7,2.1,.,.,.,.,
O=C(CCCCCn1c(=S)[nH]c2ccc(Br)cc2c1=O)NCC1CCCO1 (stereo not given),0.4,i,i,37.7,-14.1,12.5,.,.,.,.,
Cc1cccn2c(CNCC3OCCc4ccccc43)c(C(=O)N3CCCCC3)nc12 (stereo not given),-1.2,i,i,44.8,0.6,69.2*,74.3*,5.7,60.8*,18.5,
O=C(O)c1ccccc1C(=O)Nc1ccc(Oc2cccc(C(F)(F)F)c2)nc1,2.9,i,i,-3.2,-1.1,-1.3,.,.,.,.,
CCCCCCCCN1C(=O)[C@@H](CC(=O)NCCc2ccccc2OC)C[C@@]2(C(=O)OC)C1=C[C@H](C(C)(C)C)O[C@@H]2C,.,.,.,15.7,.,75.1*,85.0*,0.4,52.4*,3.6,
Cc1ccccc1-c1cnc(C(O)c2c(C)cccc2C)[nH]1 (stereo not given),.,.,.,-27.2,.,2.1,.,.,.,.,
NC(=O)c1cnn(C2CCS(=O)(=O)C2)c1 (stereo not given),-2.1,i,i,16.4,13.9,-0.1,.,.,.,.,
CC(C)C[C@H]1CN=C(Nc2ccccc2)N1CCc1ccc(F)cc1,110.5*,i,i,104.4*,12.9,119.2*,127.2*,80.4*,102.4*,71.7*,
O=C(COc1ccc(Cl)cc1Cl)NC(=S)N1CCCc2ccccc21,0.5,i,i,-15.9,20.9,50.9*,30.3,6.2,1.6,9.2,
Cc1nnc(SCc2ccc(F)cc2Cl)s1,-4.5,i,i,7.2,18.6,9.9,.,.,.,.,
CCOC(=O)/C=c1\s/c(=C\c2ccccc2C)c(=O)n1CC(=O)NCc1ccc2c(c1)OCO2,0.5,i,i,-27.2,-3.7,2.6,.,.,.,.,
CCCCCn1nc(C(=O)OCc2nc(N)nc(Nc3ccccc3)n2)c2ccccc2c1=O,2.2,.,i,-7.9,-14.4,6.1,.,.,.,.,
O=c1c2ccccc2nnn1Cc1nnc(-c2ccccc2Br)o1,-0.9,i,i,-1.2,-26.1,66.7*,114.5*,79.7*,22.0,0.9,

# Screening results from PubChem BioAssay.
